Experimental data gathered from unrelated publications.
KCNH2: Voltage-gated inwardly rectifying potassium channel KCNH2 (KCNH2, Homo sapiens, UniProt Q12809)

| SMILES | target or system | assay | test system | setting | measurement | value |
| --- | --- | --- | --- | --- | --- | --- |
| Cc1[nH]c(C)c(S(=O)(=O)Nc2ccc(S(F)(F)(F)(F)F)cc2)c1C(=O)N1CCC(F)(F)C1 | KCNH2 | ion current, inhibitor, patch clamp |  |  | IC50 | > 30 µM |
| O=c1nc(NO)ccn1[C@@H]1O[C@H](CO)[C@@H](O)[C@H]1O | Caco-2 | cell growth or viability |  |  | CC50 | > 100 µM |
| CO[C@H]1/C=C/O[C@@]2(C)Oc3c(C)c(O)c4c(O)c(c(/C=N/N5CCN(C6CCCC6)CC5)c(O)c4c3C2=O)NC(=O)/C(C)=C\C=C\[C@H](C)[C@H](O)[C@@H](C)[C@@H](O)[C@@H](C)[C@H](OC(C)=O)[C@@H]1C |  |  | male Sprague-Dawley rat, plasma | intravenous, 10 mg/kg, single dose | MRT | 24.4 h |
| CC[C@H](C)CCCCC(=O)N[C@@H](CCN)C(=O)N[C@H](C(=O)N[C@@H](CCN)C(=O)N[C@H]1CCNC(=O)[C@H]([C@@H](C)O)NC(=O)[C@H](CCN)NC(=O)[C@H](CCN)NC(=O)[C@H](CC(C)C)NC(=O)[C@@H](CC(C)C)NC(=O)[C@H](CCN)NC1=O)[C@@H](C)O |  |  | male Sprague-Dawley rat, plasma | subcutaneous, 10 mg/kg | MRT(0-inf) | 4.88 h |
| COc1ccc(F)cc1C(=O)NCc1ccc(-c2nn([C@@H](C)C(F)(F)F)c(N)c2C(N)=O)cc1 |  |  | human, plasma | oral, 200 mg, single dose, fasted | Tmax | 2.5 h |
| CC(C)CC(=O)OC[C@H]1O[C@@](C#N)(c2ccc3c(N)ncnn23)[C@H](O)[C@@H]1O | KCNH2 | ligand displacement |  | 20 µM | inhibition | -3% |
| N#C[C@@]1(n2ccc(N)nc2=O)O[C@H](CO)[C@@H](O)[C@H]1O | Caco-2 | cell growth or viability |  |  | CC50 | > 100 µM |
| Cc1cccc(C)c1NC(=O)C1CCCCN1 (centres unmarked) | KCNH2 | ion current, inhibitor, patch clamp |  | 100 µM | inhibition | 19.4% |
